Measurements as given in PMC10651777 (Blood, 2022).

Assays:
[1] = Plasma pharmacokinetics at steady state; format: in vivo, human; conditions: for Cmax: human, plasma, oral, Mean Cmax, steady state
How it was run: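 Patients with relapsed/refractory AML or secondary AML received venetoclax daily on days 1–28 (3–5-day ramp-up to 400, 600 or 800 mg) plus idasanutlin 150, 200 or 400 mg daily or 300 mg twice daily on days 1–5 of 28-day cycles. Noncompartmental analysis of venetoclax plasma concentration–time data; summary statistics of steady-state Cmax and trough. Data from 49 patients across 5 cohorts.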

[2] = test system: Macrophage inhibitory cytokine-1 (MIC-1); test: Serum MIC-1 ELISA; format: in vivo, human; conditions: day 5; idasa 150 to 400 mg daily for 5 days
How it was run: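 Serum from patients with relapsed/refractory or secondary AML on venetoclax plus idasanutlin. Idasanutlin was given daily or twice daily on days 1–5 of 28-day cycles. MIC-1 was quantified by a human GDF-15 immunoassay kit (ELISA).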

AML = conditions: idasa monotherapy, cited from earlier work
MIC-1 = conditions: day 5 of treatment, 100 mg daily for 5 days, PV; cited from earlier work
[3] = test system: R/R AML and newly diagnosed patients with AML unfit for intensive chemotherapy; conditions: ven monotherapy; cited from earlier work
[4] = Cohort B1.2.1, n = 5, ven 600 mg, idasa 150 mg

Q: With `COc1cc(C(=O)O)ccc1NC(=O)[C@@H]1N[C@@H](CC(C)(C)C)[C@](C#N)(c2ccc(Cl)cc2F)[C@H]1c1cccc(Cl)c1F` [idasa, idasanutlin] as the molecule, how does the Cmax ([1]; 400 mg, Cohort B4, n = 8, ven 400 mg, idasa 400 mg) read?
A: 7110 ng/mL

Q: What about the Cmax [1, 4] of the same molecule?
A: 3220 ng/mL

Q: What about the MIC-1 increases [2] of the same molecule?
A: 10- to 20 fold

Q: And the All-grade diarrhea rate (AML; 400-800 mg twice daily microprecipitated bulk powder)?
A: 91.3%

Q: What about the All-grade nausea rate (AML) of the same molecule?
A: 73.9%

Q: And the All-grade vomiting rate (AML)?
A: 39.1%

Q: What about the “CR/CRi/MLFS rate (antileukemic response)” value (AML) of the same molecule?
A: 21%

Q: And the “Rate of grade ≥3 diarrhea” value (AML)?
A: 23.9%

Q: What about the “Rate of grade ≥3 nausea” value (AML) of the same molecule?
A: 0%

Q: And the “Plasma MIC-1 levels increase” value (MIC-1)?
A: 4.8 fold

Q: Which Cmax [1, 4] does the source give for `CC1(C)CCC(CN2CCN(c3ccc(C(=O)NS(=O)(=O)c4ccc(NCC5CCOCC5)c([N+](=O)[O-])c4)c(Oc4cnc5[nH]ccc5c4)c3)CC2)=C(c2ccc(Cl)cc2)C1` [ven, Venetoclax] here?
A: 1450 ng/mL

Q: And the “Impact of the coadministration of idasa on ven pharmacokinetics” value ([1]; in vivo)?
A: no significant impact

Q: And the “Pharmacokinetics of ven in this combination” value ([1]; vs historical ven monotherapy)?
A: comparable to ven monotherapy

Q: And the All-grade diarrhea rate [3]?
A: 56%

Q: What about the All-grade nausea rate [3] of the same molecule?
A: 59%

Q: And the All-grade vomiting rate [3]?
A: 41%

Q: And the “CR/CRi rate (CRc)” value [3]?
A: 19%

Q: What about the “Rate of grade ≥3 diarrhea” value [3] of the same molecule?
A: 6%

Q: And the “Rate of grade ≥3 nausea” value [3]?
A: 6%
